Measurements from ChEMBL document CHEMBL1122774, “Tri- and tetrapeptide analogues of kinins as potential renal vasodilators” (J Med Chem, 1984).
Values belong to the compound of their own block, whether it stands above or below them. Square brackets hold non-standard residues; d marks the D form. Peptide text beside a SMILES is read from it. * marks the point of attachment. ξ: configuration not given here. pNA = O=[N+]([O-])c1ccc(N*)cc1; ξαMeF = CC(N)(Cc1ccccc1)C(=O)O; Bz = O=C(c1ccccc1)*

What was measured:
Canis familiaris [1] = assay: In vivo percent change in canine heart rate at 30 ug/Kg/min.; assay type: functional, Canis lupus familiaris
Outline: (§1)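 Primary screen in anesthetized dogs (7-17 kg). Drug infused separately at 3, 30 and 300 µg/(kg min), each infusion lasting 5 min, at about 15-min intervals. Read-outs are renal blood flow, mean arterial blood pressure, heart rate, and RVR (MABP / mean RBF), as percent change. Significance thresholds are defined per number of dogs; n = 1-3 dogs.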

Canis familiaris [2] = assay: In vivo percent change in canine renal blood flow (RBF) at 3 ug/Kg/min.; assay type: functional, Canis lupus familiaris, Kidney; outline: as §1
Canis familiaris [3] = assay: In vivo percent change in canine renal vascular resistance (RVR) at 3 ug/Kg/min.; assay type: functional, Canis lupus familiaris; outline: as §1
Canis familiaris [4] = assay: In vivo percent change in renal blood flow at 30 ug/Kg/min.; assay type: functional, Canis lupus familiaris, Kidney; outline: as §1
Canis familiaris [5] = assay: In vivo percent change in canine renal vascular resistance (RVR) at 300 ug/Kg/min.; assay type: functional, Canis lupus familiaris; outline: as §1
Canis familiaris [6] = assay: In vivo percent change in canine heart rate at 3 ug/Kg/min.; assay type: functional, Canis lupus familiaris; outline: as §1
Canis familiaris [7] = assay: In vivo percent change in canine mean arterial blood pressure (MABP) at 300 ug/Kg/min.; assay type: functional, Canis lupus familiaris; outline: as §1
Canis familiaris [8] = assay: In vivo percent change in canine renal blood flow (RBF) at 300 ug/Kg/min.; assay type: functional, Canis lupus familiaris, Kidney; outline: as §1
Canis familiaris [9] = assay: In vivo percent change in canine mean arterial blood pressure (MABP) at 30 ug/Kg/min.; assay type: functional, Canis lupus familiaris; outline: as §1
Canis familiaris [10] = assay: In vivo percent change in canine mean arterial blood pressure (MABP) at 3 ug/Kg/min.; assay type: functional, Canis lupus familiaris; outline: as §1
Canis familiaris [11] = assay: Renal vasodilator activity in anesthetized dogs and percent change in heart rate (HR) was determined at 300 ug/Kg/min; assay type: functional, Canis lupus familiaris; outline: as §1
Canis familiaris [12] = assay: In vivo percent change in canine renal vascular resistance (RVR) at 30 ug/Kg/min.; assay type: functional, Canis lupus familiaris; outline: as §1
Canis familiaris [13] = assay: In vivo percent change in canine heart rate at 300 ug/Kg/min.; assay type: functional, Canis lupus familiaris; outline: as §1
Canis familiaris [14] = assay: In vivo percent change in canine renal blood flow (RBF) at 30 ug/Kg/min.; assay type: functional, Canis lupus familiaris, Kidney; outline: as §1
Canis familiaris [15] = assay: Renal vasodilator activity in anesthetized dogs and percent change in mean arterial blood pressure (MABP) was determined at 30 ug/kg min; assay type: functional, Canis lupus familiaris; outline: as §1
Canis familiaris [16] = assay: Renal vasodilator activity in anesthetized dogs and percent change in heart rate (HR) was determined at 30 ug/kg min; assay type: functional, Canis lupus familiaris; outline: as §1
Canis familiaris [17] = assay: Renal vasodilator activity in anesthetized dogs and percent change in renal vascular resistance (RVR) was determined at 3 ug/kg min; assay type: functional, Canis lupus familiaris; outline: as §1
Canis familiaris [18] = assay: Renal vasodilator activity in anesthetized dogs and percent change in mean arterial blood pressure (MABP) was determined at 3 ug/kg min; assay type: functional, Canis lupus familiaris; outline: as §1
Canis familiaris [19] = assay: Renal vasodilator activity in anesthetized dogs and percent change in renal vascular resistance (RVR) was determined at 30 ug/kg min; assay type: functional, Canis lupus familiaris; outline: as §1
Canis familiaris [20] = assay: Renal vasodilator activity in anesthetized dogs and percent change in mean arterial blood pressure (MABP) was determined at 300 ug/kg min; assay type: functional, Canis lupus familiaris; outline: as §1
[21] = Average max percent decrease in RVR (renal vascular resistance) was determined.
Outline: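 Secondary protocol in anesthetized dogs. Drug given as iv infusion at progressively increasing rates, each dose level for 5 min. The maximum effect is taken as the largest percent decrease in renal vascular resistance (RVR) reached with the compound. RVR is calculated as mean arterial blood pressure / mean renal blood flow.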

Canis familiaris [22] = assay: Renal vasodilator activity in anesthetized dogs and percent change in heart rate (HR) was determined at 300 ug/kg min; assay type: functional, Canis lupus familiaris; outline: as §1
Canis familiaris [23] = assay: Renal vasodilator activity in anesthetized dogs and percent change in renal blood flow (RBF) was determined at 300 ug/kg min; assay type: functional, Canis lupus familiaris, Kidney; outline: as §1
Canis familiaris [24] = assay: Renal vasodilator activity in anesthetized dogs and percent change in renal vascular resistance (RVR) was determined at 300 ug/kg min; assay type: functional, Canis lupus familiaris; outline: as §1
[25] = Ratio of ED30 of iliac vascular resistant (IVR) to the ED15 of RVR (renal vascular resistance); assay type: functional
Outline: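 Anesthetized dogs in the secondary cumulative-infusion protocol, each dose level 5 min. Selectivity ratio is the dose giving a 30% change in iliac vascular resistance divided by the RVR ED15, the cumulative dose decreasing renal vascular resistance by 15%.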

Canis familiaris [26] = assay: Renal vasodilator activity in anesthetized dogs and percent change in heart rate (HR) was determined at 3 ug/kg min; assay type: functional, Canis lupus familiaris; outline: as §1
Canis familiaris [27] = assay: Renal vasodilator activity in anesthetized dogs and percent change in renal blood flow (RBF) was determined at 3 ug/kg min; assay type: functional, Canis lupus familiaris, Kidney; outline: as §1
Canis familiaris [28] = assay: Compound was evaluated for renal vasodilator activity and represented as ED15 (intravenous administration); assay type: functional; conditions: Canis lupus familiaris
Outline: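 Secondary protocol in anesthetized dogs with iv infusion at progressively increasing rates, each level infused 5 min. Potency is the cumulative dose (µg/kg) that lowered renal vascular resistance (MABP / mean RBF) by 15%. Minimum change needed for significance (p = 0.95) is 16% for RVR.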

Canis familiaris [29] = assay: Renal vasodilator activity in anesthetized dogs and percent change in renal blood flow (RBF) was determined at 30 ug/kg min; assay type: functional, Canis lupus familiaris, Kidney; outline: as §1
Canis familiaris [30] = assay: Renal vasodilator activity in anesthetized dogs and percent change in renal vascular resistance (RVR) was determined at 30 ug/Kg/min; assay type: functional, Canis lupus familiaris; outline: as §1
Canis familiaris [31] = assay: Renal vasodilator activity in anesthetized dogs and percent change in mean arterial blood pressure (MABP) was determined at 3 ug/Kg/min; assay type: functional, Canis lupus familiaris; outline: as §1
[32] = Ratio of ED20 of MABP (mean arterial blood pressure) to the ED15 of RVR ( renal vascular resistance).; assay type: functional
Outline: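 Anesthetized dogs in the secondary cumulative-infusion protocol, each dose level 5 min. Selectivity ratio is the dose giving a 20% change in mean arterial blood pressure divided by the cumulative dose lowering renal vascular resistance 15% (RVR ED15).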

Compound: CC(Cc1ccccc1)(NC(=O)[C@@H]1CCCN1)C(=O)NCCCN.Cl.Cl (stereo partly specified)
Change (Canis familiaris [1]): -1%
Change (Canis familiaris [2]): 5%
Change (Canis familiaris [3]): -4%
Change (Canis familiaris [4]): 1%
Change (Canis familiaris [5]): -3%
Change (Canis familiaris [6]): -1%
Change (Canis familiaris [7]): -1%
Change (Canis familiaris [8]): 2%
Change (Canis familiaris [9]): -1%
Change (Canis familiaris [10]): 1%
Change (Canis familiaris [11]): 0%
Change (Canis familiaris [12]): -1%

Compound: N=C(N)NCCC[C@H](NC[C@H](Cc1ccccc1)NC(=O)[C@@H]1CCCN1)C(=O)O
Change (Canis familiaris [1]): 0%
Change (Canis familiaris [2]): 0%
Change (Canis familiaris [3]): 0%
Change (Canis familiaris [5]): -2%
Change (Canis familiaris [6]): -3%
Change (Canis familiaris [7]): -2%
Change (Canis familiaris [8]): 0%
Change (Canis familiaris [13]): 0%
Change (Canis familiaris [9]): 0%
Change (Canis familiaris [14]): 3%
Change (Canis familiaris [10]): 0%
Change (Canis familiaris [12]): -3%

Decrease [21]: 20%
Compound: N=C(N)NCCC[C@H](NC(=O)[C@H](Cc1ccccc1)NC(=O)[C@@H]1CCCN1C(=O)c1ccccc1)C(=O)Nc1ccc([N+](=O)[O-])cc1 (Bz-Pro-Phe-Arg-pNA)
Change (Canis familiaris [15]): 1.5%
Change (Canis familiaris [16]): -3%
Change (Canis familiaris [17]): 0%
Change (Canis familiaris [18]): 1.2%
Change (Canis familiaris [19]): -3%
Change (Canis familiaris [20]): -26.6%
Change (Canis familiaris [22]): -10%
Change (Canis familiaris [23]): 27%
Change (Canis familiaris [24]): -38.7%
Ratio [25]: > 20
Change (Canis familiaris [26]): 0%
Change (Canis familiaris [27]): 1.9%
ED15 (Canis familiaris [28]): 0.297 mg/kg
Change (Canis familiaris [29]): 4.8%

Compound: CC(Cc1ccccc1)(NC(=O)[C@@H]1CCCN1C(=O)c1ccccc1)C(=O)N[C@@H](CCCN=C(N)N)C(=O)O (stereo partly specified) (Bz-Pro-[ξαMeF]-Arg-OH)
Change (Canis familiaris [1]): 3%
Change (Canis familiaris [2]): 4%
Change (Canis familiaris [3]): -5%
Change (Canis familiaris [4]): 3%
Change (Canis familiaris [5]): 0%
Change (Canis familiaris [6]): -6%
Change (Canis familiaris [7]): -4%
Change (Canis familiaris [8]): -3%
Change (Canis familiaris [9]): 1%
Change (Canis familiaris [10]): -1%
Change (Canis familiaris [11]): 6%
Change (Canis familiaris [12]): -2%

Compound: CC(Cc1ccccc1)(NC(=O)[C@@H]1CCCN1C(=O)CCCc1ccccc1)C(=O)NCCCN.Cl (stereo partly specified)
Change (Canis familiaris [1]): 0.3%
Change (Canis familiaris [2]): 4%
Change (Canis familiaris [3]): -3.5%
Change (Canis familiaris [4]): 5.5%
Change (Canis familiaris [5]): -11.5%
Change (Canis familiaris [30]): -6%
Change (Canis familiaris [6]): -1.5%
Change (Canis familiaris [31]): 0%
Change (Canis familiaris [7]): -3.5%
Change (Canis familiaris [8]): 10%
Change (Canis familiaris [13]): 0.5%
Change (Canis familiaris [9]): -0.5%

Decrease [21]: 67%
Compound: H-RPPGFSPFR-OH [BRADYKININ]

Compound: H-FSPFR-OH
Change (Canis familiaris [15]): 0.5%
Change (Canis familiaris [16]): 0%
Change (Canis familiaris [17]): -3.8%
Change (Canis familiaris [18]): -1.2%
Change (Canis familiaris [19]): -5.1%
Change (Canis familiaris [20]): -5.7%
Change (Canis familiaris [22]): 4.8%
Change (Canis familiaris [23]): 26.2%
Change (Canis familiaris [24]): -24.8%
Ratio [25]: > 1160
Change (Canis familiaris [26]): 0.8%
Change (Canis familiaris [27]): 3%
Ratio [32]: >1158
ED15 (Canis familiaris [28]): 0.0052 mg/kg
Change (Canis familiaris [29]): 6.5%

Compound: Cl.Cl.NCCCNC(=O)[C@H](Cc1ccccc1)NC(=O)[C@@H]1CCCN1
Change (Canis familiaris [1]): -1%
Change (Canis familiaris [2]): 3.5%
Change (Canis familiaris [3]): -3%
Change (Canis familiaris [5]): -9%
Change (Canis familiaris [6]): -1.5%
Change (Canis familiaris [7]): -3.5%
Change (Canis familiaris [8]): 6.5%
Change (Canis familiaris [13]): -1%
Change (Canis familiaris [9]): 0%
Change (Canis familiaris [14]): 5%
Change (Canis familiaris [10]): -0.5%
Change (Canis familiaris [12]): -5%
